Active and inactive are the calls of the source. The rule behind the calls is not given here.

This note sets out measurements from ChEMBL document CHEMBL4680226, “Design, synthesis, and evaluation of N-phenyl-4-(2-phenylsulfonamido)-benzamides as microtubule-targeting agents in drug-resistant cancer cells, displaying HDAC inhibitory response” (Eur J Med Chem, 2020).

The test system of experiment [1] is KB-VIN. Nature of the experiment: Induction of apoptosis in human KB-VIN cells assessed as increase in cleaved caspase-9 expression by Western blot analysis. Format: functional, cell-based. In outline: (§1)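 Resistant KB cells attached overnight, then drug-treated at the stated concentrations and times (24 h or 48 h). Lysates were immunoblotted for cleaved PARP, caspase-3, -8 and -9, and γH2AX, with anti-mouse or anti-rabbit IgG secondaries.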

For experiment [2], the system named is KB7D. Nature of the experiment: Cell cycle arrest in human KB7D cells assessed as increase in accumulation at sub-G1 phase at 0.01 to 0.1 uM measured after 48 hrs by propidium iodide staining based flow cytometry. The note with it: dose 0.01-0.1 µM. Format: functional. In outline: (§2)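 Cells seeded at 2.5×10^5 per well and exposed to DMSO or compound for the stated times. They were washed in PBS and fixed overnight in ice-cold 70% ethanol at −20 °C. Staining used propidium iodide 80 µg/mL with 0.1% Triton X-100 and RNase A 100 µg/mL in PBS. DNA content was read by FACScan flow cytometry.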

Experiment [3] in a line: Antiproliferative activity against human KB-VIN cells incubated for 48 hrs by SRB assay. The note with it: KBVIN. Format: functional. Summed up: (§3)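 KB parental and resistant sublines kept in RPMI 1640 with 5% FBS at 37 °C, 5% CO2. Cells plated, left overnight, then given graded compound concentrations for 48 h. A time-zero plate was fixed with 10% TCA at dosing. Cells were stained with 0.4% SRB in 1% acetic acid, unbound dye washed off, bound dye dissolved in 10 mM Tris base, and absorbance read at 515 nm.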

Experiment [4] concerns KB-VIN. Nature of the experiment: Induction of apoptosis in human KB-VIN cells assessed as increase in cleaved PARP expression at 0.05 uM measured after 48 hrs by Western blot analysis. Format: functional, cell-based. Summed up:
as §1

Experiment [5] relates to KB7D. Kind of experiment: Induction of apoptosis in human KB7D cells assessed as increase in cleaved PARP expression at 0.01 to 0.1 uM measured after 48 hrs by Western blot analysis. Format: functional, cell-based. The settings on record: dose 0.01-0.1 µM. Summed up: as §1
In the next experiment the test system is KB. Kind of experiment: Antiproliferative activity against human KB cells incubated for 48 hrs by SRB assay. Format: functional. Summed up:
as §3

For experiment [6], the system named is KB7D. Nature of the experiment: Induction of apoptosis in human KB7D cells assessed as increase in cleaved caspase-9 expression at 0.01 to 0.1 uM measured after 48 hrs by Western blot analysis. Format: functional, cell-based. The note with it: dose 0.01-0.1 µM. Summed up: (§4)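 KB-7D cells in RPMI 1640 with 5% FBS and 1% penicillin-streptomycin at 37 °C, 5% CO2, attached overnight. Treated with indicated concentrations for 24 or 48 h, lysed, and immunoblotted for cleaved caspases.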

Experiment [7] concerns KB7D. Nature of the experiment: Induction of apoptosis in human KB7D cells assessed as increase in cleaved caspase-9 expression by Western blot analysis. Format: functional, cell-based. Summed up:
as §4

Experiment [8] relates to KB-VIN. Kind of experiment: Induction of apoptosis in human KB-VIN cells assessed as increase in cleaved PARP expression by Western blot analysis. Format: functional, cell-based. In outline:
as §1

In experiment [9] the test system is KB-VIN. Kind of experiment: Induction of apoptosis in human KB-VIN cells assessed as increase in activated gammaH2AX expression at 0.05 uM measured after 48 hrs by Western blot analysis. Format: functional, cell-based. In outline:
as §1

Experiment [10] concerns the target T1, Tubulin (Homo sapiens) (UniProt P68371+Q9H4B7+P0DPH7+P68366+Q13509+Q71U36+P04350+Q3ZCM7+P07437+P68363+Q9BQE3+Q6PEY2+Q13885+Q9BVA1+Q9BUF5). Nature of the experiment: Induction of microtubule disruption in human KB7D cells at 0.05 uM measured after 24 hrs by DAPI staining based deconvolution fluorescence microscopic analysis. Format: cell-based. Summed up:
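Cells on glass coverslips treated 24 h, fixed in 4% paraformaldehyde for 15 min, and permeabilized with 0.5% Triton X-100. Blocked in PBS/2% BSA, stained with anti-beta-tubulin (1:250) and Alexa 488 anti-mouse (1:250), and mounted with DAPI. Imaged by wide-field deconvolution microscopy.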

A further experiment has as its target T2, Histone deacetylase 8 (Homo sapiens, UniProt Q9BY41).
T2 sequence (Q9BY41 whole entry): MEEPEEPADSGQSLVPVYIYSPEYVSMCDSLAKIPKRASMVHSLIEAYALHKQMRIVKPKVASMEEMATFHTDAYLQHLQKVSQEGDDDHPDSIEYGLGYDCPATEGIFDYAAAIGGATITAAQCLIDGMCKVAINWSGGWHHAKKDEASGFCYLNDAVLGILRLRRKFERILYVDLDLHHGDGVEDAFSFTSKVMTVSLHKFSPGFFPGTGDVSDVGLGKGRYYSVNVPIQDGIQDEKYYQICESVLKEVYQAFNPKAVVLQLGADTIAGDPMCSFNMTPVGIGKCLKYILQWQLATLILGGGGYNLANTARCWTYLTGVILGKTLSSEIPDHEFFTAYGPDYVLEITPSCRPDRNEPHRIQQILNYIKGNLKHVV
Kind of experiment: Inhibition of human recombinant HDAC8 using RHKAcKAc-AMC as substrate measured after 60 mins by fluorescence assay.

Experiment [11] relates to KB7D. Kind of experiment: Induction of apoptosis in human KB7D cells assessed as increase in cleaved caspase-3 expression by Western blot analysis. Format: functional, cell-based. Summed up: as §1
Experiment [12] relates to KB-VIN. Kind of experiment: Cell cycle arrest in human KB-VIN cells assessed as increase in accumulation at sub-G1 phase at 0.5 uM measured after 24 hrs by propidium iodide staining based flow cytometry. Format: functional. In outline: as §2
The subject of experiment [13] is KB-VIN. Nature of the experiment: Induction of apoptosis in human KB-VIN cells assessed as increase in cleaved caspase-8 expression by Western blot analysis. Format: functional, cell-based. Summed up: as §1
In experiment [14] the target is T1, Tubulin (Homo sapiens). Nature of the experiment: Induction of microtubule disruption in human KB7D cells assessed as polymerized fraction at 0.01 uM measured after 16 hrs by SDS-PAGE analysis (reference value: 26.4 to 29%). Format: cell-based. Summed up:
(§5)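 KB-Vin or KB-7D cells treated 16 h, then lysed 5 min at 37 °C in the dark in hypotonic buffer (1% NP-40, 1 mmol/L MgCl2, 2 mmol/L EGTA, 50 mmol/L Tris-HCl pH 6.8, protease inhibitors). Spun 13000 rpm, 10 min, room temperature. Soluble supernatant and resuspended polymerized pellet run on SDS-PAGE.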

For experiment [15], the target named is T1, Tubulin (Homo sapiens). Nature of the experiment: Induction of microtubule disruption in human KB-VIN cells assessed as polymerized fraction at 1 uM measured after 16 hrs by SDS-PAGE analysis (reference value: 23.1 to 25.5%). Format: cell-based. Summed up:
as §5

Experiment [16] deals with KB-VIN. Nature of the experiment: Induction of apoptosis in human KB-VIN cells assessed as increase in cleaved caspase-3 expression by Western blot analysis. Format: functional, cell-based. Summed up: as §1
Experiment [17] deals with Histone deacetylase 3/Nuclear receptor corepressor 2 (HDAC3/NCoR2) (Homo sapiens, UniProt O15379). Kind of experiment: Inhibition of human recombinant HDAC3/NCOR2 using RHKKAc-AMC as substrate measured after 60 mins by fluorescence assay. Format: protein-complex assay.
Experiment [18] deals with KB-VIN. Nature of the experiment: Induction of apoptosis in human KB-VIN cells assessed as increase in cleaved PARP expression at 0.1 to 0.5 uM measured after 24 hrs by Western blot analysis. Format: functional, cell-based. The settings on record: dose 0.1-0.5 µM. In outline: as §1

Histone deacetylase 3/Nuclear receptor corepressor 2 (HDAC3/NCoR2), sequence (O15379 whole entry): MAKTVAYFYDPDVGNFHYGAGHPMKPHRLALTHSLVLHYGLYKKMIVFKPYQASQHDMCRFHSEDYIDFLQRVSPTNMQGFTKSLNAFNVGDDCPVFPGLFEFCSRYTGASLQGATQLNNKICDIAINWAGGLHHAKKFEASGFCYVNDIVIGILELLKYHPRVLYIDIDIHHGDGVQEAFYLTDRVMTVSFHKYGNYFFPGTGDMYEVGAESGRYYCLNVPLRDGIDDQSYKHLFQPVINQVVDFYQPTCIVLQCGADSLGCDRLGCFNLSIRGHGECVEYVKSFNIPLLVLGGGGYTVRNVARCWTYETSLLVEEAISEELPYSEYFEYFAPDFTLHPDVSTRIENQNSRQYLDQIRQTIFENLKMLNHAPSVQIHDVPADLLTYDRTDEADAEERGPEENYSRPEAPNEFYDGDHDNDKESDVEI
Histone deacetylase 3/Nuclear receptor corepressor 2 (HDAC3/NCoR2), sequence (Q9Y618 whole entry, further chain): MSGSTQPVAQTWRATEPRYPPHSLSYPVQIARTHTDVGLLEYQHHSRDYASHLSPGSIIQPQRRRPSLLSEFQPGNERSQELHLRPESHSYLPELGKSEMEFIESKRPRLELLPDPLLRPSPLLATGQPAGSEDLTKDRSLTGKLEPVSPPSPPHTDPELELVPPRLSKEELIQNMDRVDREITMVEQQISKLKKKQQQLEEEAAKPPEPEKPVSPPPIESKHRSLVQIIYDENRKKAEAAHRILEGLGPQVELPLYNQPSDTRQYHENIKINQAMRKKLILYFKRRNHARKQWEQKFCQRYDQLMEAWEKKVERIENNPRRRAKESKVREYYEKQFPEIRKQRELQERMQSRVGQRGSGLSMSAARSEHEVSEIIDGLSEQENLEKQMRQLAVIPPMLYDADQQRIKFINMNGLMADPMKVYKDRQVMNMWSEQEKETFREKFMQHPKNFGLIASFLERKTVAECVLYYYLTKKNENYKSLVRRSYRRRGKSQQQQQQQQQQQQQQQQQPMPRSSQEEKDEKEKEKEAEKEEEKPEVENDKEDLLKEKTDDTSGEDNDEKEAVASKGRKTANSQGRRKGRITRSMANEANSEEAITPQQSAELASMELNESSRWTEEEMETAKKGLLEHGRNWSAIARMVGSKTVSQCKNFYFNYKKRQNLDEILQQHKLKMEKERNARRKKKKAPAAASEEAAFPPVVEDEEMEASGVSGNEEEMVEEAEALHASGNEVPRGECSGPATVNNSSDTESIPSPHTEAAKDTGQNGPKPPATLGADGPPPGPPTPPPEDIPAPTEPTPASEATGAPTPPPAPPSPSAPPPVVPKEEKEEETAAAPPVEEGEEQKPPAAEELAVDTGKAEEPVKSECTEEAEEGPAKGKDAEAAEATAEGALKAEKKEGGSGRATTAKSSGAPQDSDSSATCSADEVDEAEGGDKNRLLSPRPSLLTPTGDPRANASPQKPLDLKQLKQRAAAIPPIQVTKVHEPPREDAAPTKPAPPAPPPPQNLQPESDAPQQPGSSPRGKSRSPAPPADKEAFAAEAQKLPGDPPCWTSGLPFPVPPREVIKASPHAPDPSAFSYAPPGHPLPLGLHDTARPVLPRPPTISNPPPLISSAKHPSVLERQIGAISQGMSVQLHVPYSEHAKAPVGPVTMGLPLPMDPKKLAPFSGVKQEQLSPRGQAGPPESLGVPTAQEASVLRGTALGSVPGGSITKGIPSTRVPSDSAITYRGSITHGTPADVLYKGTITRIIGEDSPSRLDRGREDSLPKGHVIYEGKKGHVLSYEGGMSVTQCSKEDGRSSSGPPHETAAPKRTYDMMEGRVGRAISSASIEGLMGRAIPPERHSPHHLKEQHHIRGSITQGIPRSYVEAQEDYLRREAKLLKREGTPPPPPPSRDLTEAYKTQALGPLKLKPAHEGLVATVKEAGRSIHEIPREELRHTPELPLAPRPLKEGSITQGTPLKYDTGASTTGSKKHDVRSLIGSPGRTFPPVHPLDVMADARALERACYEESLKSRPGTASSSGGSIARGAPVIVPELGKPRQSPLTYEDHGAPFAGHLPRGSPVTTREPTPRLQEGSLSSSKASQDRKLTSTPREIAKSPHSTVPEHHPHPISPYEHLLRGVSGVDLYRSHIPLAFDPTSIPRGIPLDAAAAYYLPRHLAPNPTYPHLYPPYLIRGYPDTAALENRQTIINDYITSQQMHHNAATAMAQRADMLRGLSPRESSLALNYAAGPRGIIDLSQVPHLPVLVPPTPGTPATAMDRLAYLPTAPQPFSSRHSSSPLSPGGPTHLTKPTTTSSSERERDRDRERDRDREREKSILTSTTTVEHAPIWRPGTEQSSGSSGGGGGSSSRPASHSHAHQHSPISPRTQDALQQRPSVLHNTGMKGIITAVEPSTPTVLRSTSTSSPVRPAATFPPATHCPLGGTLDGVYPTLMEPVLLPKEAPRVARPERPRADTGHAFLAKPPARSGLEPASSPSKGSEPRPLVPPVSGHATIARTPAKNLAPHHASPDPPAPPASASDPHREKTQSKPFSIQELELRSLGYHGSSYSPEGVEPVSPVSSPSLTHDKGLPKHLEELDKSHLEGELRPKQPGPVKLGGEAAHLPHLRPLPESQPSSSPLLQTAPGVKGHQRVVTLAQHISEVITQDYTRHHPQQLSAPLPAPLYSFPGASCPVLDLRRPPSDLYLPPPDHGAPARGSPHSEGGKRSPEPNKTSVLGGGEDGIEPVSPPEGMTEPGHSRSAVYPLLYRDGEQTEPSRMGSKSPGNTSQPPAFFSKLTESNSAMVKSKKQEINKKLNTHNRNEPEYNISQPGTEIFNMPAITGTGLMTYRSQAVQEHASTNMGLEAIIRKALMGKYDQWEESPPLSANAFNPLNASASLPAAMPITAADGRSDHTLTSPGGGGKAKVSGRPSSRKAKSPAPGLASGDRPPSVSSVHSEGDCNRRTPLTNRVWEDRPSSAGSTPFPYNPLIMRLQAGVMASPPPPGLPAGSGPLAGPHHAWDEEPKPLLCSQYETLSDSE

On to `COc1ccc(S(=O)(=O)Nc2ccccc2NCc2ccc(C(=O)Nc3ccccc3N)cc2)cc1`, for which the Activity result in the experiment with KB-VIN [1] is “Dose-dependent effect”; in the experiment on KB7D [7], “Dose-dependent effect”; with KB-VIN [8], “Dose-dependent effect”; in the experiment on KB7D [11] it was “Dose-dependent effect”; in the experiment with KB-VIN [13], “Dose-dependent effect”; on Tubulin (Homo sapiens) [14] it was 14.4%. Besides, the Activity is 17.8% at Tubulin (Homo sapiens) [15] and “Dose-dependent effect” in the experiment with KB-VIN [16]. The result in the experiment on KB7D [2], in the experiment with KB-VIN [4], in the experiment on KB7D [5], in the experiment with KB7D [6], in the experiment with KB-VIN [9] and on Tubulin (Homo sapiens) [10] was Active. Also, the result with KB-VIN [12] and with KB-VIN [18] was Active. The GI50 in experiment [3] came out at 22 nM; in the experiment on KB it was 10 nM. In addition, the IC50 on Histone deacetylase 8 was above 10000 nM; in experiment [17] it was 2270 nM.
